Experimental data taken from ChEMBL document CHEMBL2069230, “Synthesis, biological evaluation, and docking studies of 3-(substituted)-aryl-5-(9-methyl-3-carbazole)-1H-2-pyrazolines as potent anti-inflammatory and antioxidant agents” (Bioorg Med Chem Lett, 2012).

How the values were obtained:
[1] = target: Prostaglandin G/H synthase 1 (Homo sapiens) (UniProt P23219); experiment: Inhibition of COX1 peroxidase activity assessed as formation of TMPD at 100 uM by colorimetric analysis
How it was run: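 COX-1 peroxidase activity: assay buffer, heme and enzyme with sample (0.1 mM); oxidized TMPD appearance monitored colorimetrically at 590 nm.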

Homo sapiens = species on record: Homo sapiens; experiment: Selectivity ratio of inhibition of COX2 to inhibition of COX1
[2] = tested on: Radical scavenging activity; experiment: Antioxidant activity assessed as DPPH radical scavenging activity at 100 uM after 20 mins by spectrophotometry; assay type: functional
How it was run: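 Test solution (0.1 mM) mixed with an equal quantity of 0.1 mM DPPH in ethanol; 20 min at room temperature, then DPPH reduction read as absorbance at 517 nm. Ascorbic acid (0.1 mM) as reference.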

[3] = Antioxidant activity assessed as superoxide radical scavenging activity at 100 uM after 5 mins by NBT reduction assay; assay type: functional
How it was run: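 Superoxide generated in Tris-HCl (100 mM, pH 7.4) with NBT (300 µM), NADH (936 µM) and sample (0.1 mM); NBT reduction read after 5 min at room temperature as absorbance at 560 nm. Ascorbic acid (0.1 mM) reference.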

[4] = Antioxidant activity assessed as H2O2-induced hydroxyl radical scavenging activity at 100 uM after 5 mins by spectrophotometry; assay type: functional
How it was run: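 Mixture of FeCl2 (1 mM), 1,10-phenanthroline (1 mM), phosphate buffer (0.2 M, pH 7.8), H2O2 (0.17 M) and sample (0.1 mM); reaction started with H2O2, 5 min at room temperature, absorbance at 560 nm. Ascorbic acid (0.1 mM) reference.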

Mus musculus [5] = experiment: Antiinflammatory activity in AKR mouse assessed as inhibition of carrageenan-induced paw edema at 0.01 mmol/kg dosed intradermally after 3.5 hrs relative to vehicle-treated control; assay type: functional
How it was run: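 Edema induced in right hind paw of AKR mice (both sexes, pregnant females excluded, fasted during experiment) by intradermal 0.05 mL of 2% carrageenin in water; 6–10 animals per group. Paw weight increase, injected vs uninjected paw, compared with water-treated controls as percent edema inhibition; experiments in duplicate, mean of two.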

Mus musculus [6] = experiment: Toxicity in carrageenan-challenged AKR mouse up to 0.5 mmol/kg dosed intradermally; assay type: organism-based; conditions: in vivo, other

Sequence of Prostaglandin G/H synthase 1 (Homo sapiens) (P23219 whole entry): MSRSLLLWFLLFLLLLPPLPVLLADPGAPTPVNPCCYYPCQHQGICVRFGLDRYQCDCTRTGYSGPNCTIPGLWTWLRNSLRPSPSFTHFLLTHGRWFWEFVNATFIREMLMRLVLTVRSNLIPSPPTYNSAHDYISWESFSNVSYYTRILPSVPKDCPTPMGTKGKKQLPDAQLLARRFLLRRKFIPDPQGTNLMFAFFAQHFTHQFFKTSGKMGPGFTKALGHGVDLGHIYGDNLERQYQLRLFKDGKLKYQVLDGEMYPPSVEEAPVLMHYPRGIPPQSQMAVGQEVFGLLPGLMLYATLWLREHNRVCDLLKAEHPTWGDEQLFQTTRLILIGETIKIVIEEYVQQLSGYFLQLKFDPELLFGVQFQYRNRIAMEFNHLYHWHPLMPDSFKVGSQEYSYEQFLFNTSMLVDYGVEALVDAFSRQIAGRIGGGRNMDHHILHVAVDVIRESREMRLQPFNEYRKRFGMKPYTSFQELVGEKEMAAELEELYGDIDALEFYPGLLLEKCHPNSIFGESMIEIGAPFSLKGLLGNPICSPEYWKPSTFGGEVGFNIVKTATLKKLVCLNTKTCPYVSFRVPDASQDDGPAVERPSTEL

inhibition [1] [%] | Selectivity ratio (Homo sapiens) | Structure (SMILES) | Activity [2] [%] | Activity [3] [%] | Activity [4] [%] | inhibition in vivo at 10 µmol/kg (Mus musculus [5]) [%] | Activity (Mus musculus [6])
90.8 | 0.22 | Cn1c2ccccc2c2cc(C3CC(c4ccc(F)c(F)c4)=NN3)ccc21 (stereo unspecified) | 79.8 | 69.4 | 63.2 |  | 
20.6 | 4.06 | COc1ccc(C2=NNC(c3ccc4c(c3)c3ccccc3n4C)C2)cc1 (stereo unspecified) | 80.8 | 56.2 | 58.2 | 51.4 | Non-toxic
24.1 | 1.68 | Cn1c2ccccc2c2cc(C3CC(c4ccc(Cl)cc4Cl)=NN3)ccc21 (stereo unspecified) | 92.1 | 81.7 | 69.3 |  | 
87.4 | 1.02 | Cn1c2ccccc2c2cc(C3CC(c4ccc(Br)cc4)=NN3)ccc21 (stereo unspecified) | 80.6 | 56.2 | 57.5 |  | 
10.2 | 2.16 | Cn1c2ccccc2c2cc(C3CC(c4ccccc4)=NN3)ccc21 (stereo unspecified) | 79.9 | 63.2 | 63.5 |  | 
18.5 | 2.61 | Cn1c2ccccc2c2cc(C3CC(c4cccs4)=NN3)ccc21 (stereo unspecified) | 85.3 | 81.1 | 63.1 | 42.2 | Non-toxic
20.1 | 2.06 | Cn1c2ccccc2c2cc(C3CC(c4ccccn4)=NN3)ccc21 (stereo unspecified) | 72 | 62.2 | 54.8 |  | 
10.2 | 1.24 | Cn1c2ccccc2c2cc(C3CC(c4ccc(Cl)cc4)=NN3)ccc21 (stereo unspecified) | 79.3 | 62.4 | 55 |  | 
46.2 | 0.49 | Cn1c2ccccc2c2cc(C3CC(c4ccc(F)cc4)=NN3)ccc21 (stereo unspecified) | 79.3 | 45.6 | 54.6 |  | 
14.2 | 1.3 | Cn1c2ccccc2c2cc(C3CC(c4ccc([N+](=O)[O-])cc4)=NN3)ccc21 (stereo unspecified) | 81.1 | 65.1 | 64.8 |  | 
 |  | O=C1O[C@H]([C@@H](O)CO)C(O)=C1O | 91.5 | 52 | 88.3 |  | 
8.85 | 1.14 | Cn1c2ccccc2c2cc(C3CC(c4cc(Cl)ccc4Cl)=NN3)ccc21 (stereo unspecified) | 91.7 | 86.3 | 78.6 |  | 
10.4 | 2.58 | Cn1c2ccccc2c2cc(C3CC(c4ccc(F)cc4F)=NN3)ccc21 (stereo unspecified) | 83.8 | 63.2 | 60.2 |  | 
12.2 | 1.34 | Cn1c2ccccc2c2cc(C3CC(c4ccc(Cl)c(Cl)c4)=NN3)ccc21 (stereo unspecified) | 87.4 | 61.4 | 65.1 |  | 
23.5 | 3.69 | COc1cc(OC)c(C2=NNC(c3ccc4c(c3)c3ccccc3n4C)C2)c(OC)c1 (stereo unspecified) | 86 | 70.4 | 74.3 | 54.3 | Non-toxic
24.1 | 3.66 | COc1ccc(C2=NNC(c3ccc4c(c3)c3ccccc3n4C)C2)cc1OC (stereo unspecified) | 84 | 69.4 | 69.3 | 60.3 | Non-toxic
